Test results from ChEMBL document CHEMBL3588830, “Indole Alkaloids from Chaetomium globosum” (J Nat Prod, 2015).
pIC50: −log10 of the molar value. Activity calls are given as the source filed them. The calls are words filed in the database; no cut-off is given here.

What was measured:
Aspergillus niger [1] = assay: Antimicrobial activity against Aspergillus niger assessed as inhibition of microbial growth incubated up to 100 ug/mL at 31 degC for 72 hrs; assay type: functional, organism-based
Method in brief: (§1)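 Oxford cup diffusion on agar plates of potato extract 20% (w/v, boiled 20 min), dextrose 20.0 g/L and agar 17 g/L, inoculated with the test fungus. Plates were incubated at 31 °C for 72 h.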

Escherichia coli = assay: Antimicrobial activity against Escherichia coli 1.044 assessed as inhibition of microbial growth incubated at 37 degC for 24 hrs; assay type: functional; conditions: Escherichia coli, 1.044, 24 h
Method in brief: (§2)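 MIC by tube broth dilution in MHB. Samples were dissolved in DMSO, with final DMSO no more than 5% (v/v). Final dilutions ran from 50 to 0.19 μg/mL, with final bacteria at 1 × 10^8 CFU/mL. Tubes were incubated at 37 °C for 24 h. MIC was taken as the lowest concentration inhibiting visible growth.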

[2] = Antioxidative activity assessed as ABTS cation radical scavenging activity; assay type: physicochemical
Fusarium graminearum [3] = assay: Antimicrobial activity against Fusarium graminearum assessed as inhibition of microbial growth up to 100 ug/mL incubated at 31 degC for 72 hrs; assay type: functional, organism-based
Method in brief: (§3)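 Oxford cup diffusion assay on agar plates of potato extract 20% (w/v, boiled 20 min), dextrose 20.0 g/L and agar 17 g/L, seeded with the fungal strain. Plates incubated at 31 °C for 72 h.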

[4] = Antioxidative activity assessed as DPPH radical scavenging activity; assay type: physicochemical
[5] = Antioxidative activity assessed as superoxide anion radical scavenging activity at 61.3 uM; assay type: physicochemical
Candida albicans [6] = assay: Antimicrobial activity against Candida albicans assessed as inhibition of microbial growth up to 100 ug/mL incubated at 31 degC for 72 hrs; assay type: functional, organism-based; method in brief: as §1
[7] = test system: Fusarium oxysporum f. sp. vasinfectum; assay: Antimicrobial activity against Fusarium vasinfectum assessed as inhibition of microbial growth up to 100 ug/mL incubated at 31 degC for 72 hrs; assay type: functional, organism-based; method in brief: as §1
Saccharomyces cerevisiae [8] = assay: Antimicrobial activity against Saccharomyces cerevisiae assessed as inhibition of microbial growth up to 100 ug/mL incubated at 31 degC for 72 hrs; assay type: functional, organism-based; method in brief: as §1
Bacillus subtilis = assay: Antimicrobial activity against Bacillus subtilis 1.079 assessed as inhibition of microbial growth incubated at 37 degC for 24 hrs; assay type: functional; conditions: Bacillus subtilis, 1.079, 24 h; method in brief: as §2
Candida albicans [9] = assay: Antimicrobial activity against Candida albicans assessed as inhibition of microbial growth up to 200 ug/mL incubated at 31 degC for 72 hrs; assay type: functional, organism-based; method in brief: as §3
Saccharomyces cerevisiae [10] = assay: Antimicrobial activity against Saccharomyces cerevisiae assessed as inhibition of microbial growth up to 200 ug/mL incubated at 31 degC for 72 hrs; assay type: functional, organism-based; method in brief: as §3
[11] = Antioxidative activity assessed as superoxide anion radical scavenging activity at 90.9 uM; assay type: physicochemical
[12] = Antioxidative activity assessed as ABTS cation radical scavenging activity at 108.3 uM; assay type: physicochemical
[13] = test system: Fusarium oxysporum f. sp. vasinfectum; assay: Antimicrobial activity against Fusarium vasinfectum assessed as inhibition of microbial growth up to 200 ug/mL incubated at 31 degC for 72 hrs; assay type: functional, organism-based; method in brief: as §3
Fusarium graminearum [14] = assay: Antimicrobial activity against Fusarium graminearum assessed as inhibition of microbial growth up to 200 ug/mL incubated at 31 degC for 72 hrs; assay type: functional, organism-based; method in brief: as §3
Aspergillus niger [15] = assay: Antimicrobial activity against Aspergillus niger assessed as inhibition of microbial growth incubated up to 200 ug/mL at 31 degC for 72 hrs; assay type: functional, organism-based; method in brief: as §3
[16] = Antioxidative activity assessed as DPPH radical scavenging activity at 93.9 uM; assay type: physicochemical
[17] = Antioxidative activity assessed as ABTS cation radical scavenging activity at 103.7 uM; assay type: physicochemical
[18] = Antioxidative activity assessed as DPPH radical scavenging activity at 89.9 uM; assay type: physicochemical
[19] = Antioxidative activity assessed as superoxide anion radical scavenging activity at 88.3 uM; assay type: physicochemical
[20] = Antioxidative activity assessed as superoxide anion radical scavenging activity; assay type: physicochemical

SMILES: CC(C)=CCc1ccc2[nH]cc(C3=C(O)C(=O)C(O)(c4c[nH]c5ccc(CC=C(C)C)cc45)C(=O)C3=O)c2c1 (centres undefined)
- growth inhibition (GI) (Aspergillus niger [1]): inactive
- MIC (Escherichia coli): > 50 µg/mL
- pIC50 [2]: 4.34
- growth inhibition (GI) (Fusarium graminearum [3]): inactive
- pIC50 [4]: 3.84
- inhibition (INH) [5]: 30.4%
- growth inhibition (GI) (Candida albicans [6]): inactive
- growth inhibition (GI) [7]: inactive
- growth inhibition (GI) (Saccharomyces cerevisiae [8]): inactive
- MIC (Bacillus subtilis): 50 µg/mL

SMILES: CN1C(=O)[C@]2(Cc3cn([C@]45C[C@@]67SS[C@@](CO)(C(=O)N6[C@H]4Nc4ccccc45)N(C)C7=O)c4ccccc34)SS[C@@]1(CO)C(=O)N2C [CHETOMIN]
- MIC (Escherichia coli): > 50 µg/mL
- growth inhibition (GI) (Candida albicans [9]): inactive
- growth inhibition (GI) (Saccharomyces cerevisiae [10]): inactive
- inhibition (INH) [11]: 18.1%
- inhibition (INH) [12]: < 20%
- growth inhibition (GI) [13]: inactive
- growth inhibition (GI) (Fusarium graminearum [14]): inactive
- growth inhibition (GI) (Aspergillus niger [15]): inactive
- inhibition (INH) [16]: < 10%
- MIC (Bacillus subtilis): 0.78 µg/mL

SMILES: CN1C(=O)C2=CC3(n4cc(C[C@@]56SSSS[C@@](CO)(C(=O)N5C)N(C)C6=O)c5ccccc54)c4ccccc4N[C@@H]3N2C(=O)C1CO (some centres undefined)
- MIC (Escherichia coli): > 50 µg/mL
- inhibition (INH) [11]: 14.8%
- inhibition (INH) [12]: < 20%
- inhibition (INH) [16]: < 10%
- MIC (Bacillus subtilis): 25 µg/mL

SMILES: COc1cccc(OC)c1C(=O)N[C@@H]1C(=O)N2[C@@H]1SC(C)(C)[C@@H]2C(=O)O [METHICILLIN]
- MIC (Bacillus subtilis): 0.78 µg/mL

SMILES: O=C1O[C@H]([C@@H](O)CO)C(O)=C1O [ASCORBIC ACID]
- pIC50 [2]: 8.00
- pIC50 [4]: 7.70

SMILES: CN1C(=O)[C@]2(Cc3cn([C@]45C[C@@]67SSS[C@@](CO)(C(=O)N6[C@H]4Nc4ccccc45)N(C)C7=O)c4ccccc34)SS[C@@]1(CO)C(=O)N2C [CHETOSEMINUDIN A]
- MIC (Escherichia coli): > 50 µg/mL
- inhibition (INH) [17]: < 20%
- inhibition (INH) [18]: < 10%
- inhibition (INH) [19]: 51.5%
- MIC (Bacillus subtilis): 0.78 µg/mL

SMILES: O=c1cc(-c2ccc(O)c(O)c2)oc2cc(O)cc(O)c12 [LUTEOLIN]
- pIC50 [20]: 4.65
